In paper PMC9217999 (Targeted Oncology, 2022):
Entries after “also recorded” stand apart in the source; their conditions may differ.

Assay: Safety and tolerability in iMATRIX-cobi Phase I/II study
Type: in vivo, human
Method in brief: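 Patients aged 6 months to <30 years with relapsed/refractory solid tumors with MAPK pathway involvement. Oral test compound (20-mg tablet or suspension, with/without food) on Days 1–21 of 28-day cycles. Cumulative weekly weight-based dose rounded to 20 mg, capped at 60 mg/day. Rolling 6 escalation in cohorts of 3–6. Eye exams including OCT at baseline, cycle 1 Days 8/15, and each later cycle Day 1. All dosed patients evaluated.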

[1] = Dose escalation tablet (n = 18)

Structure (SMILES): O=C(c1ccc(F)c(F)c1Nc1ccc(I)cc1F)N1CC(O)([C@@H]2CCCCN2)C1 [cobimetinib]
- Treatment-related AE: Encephalopathy, G3 [1]: 1 (6) n (%)
- Treatment-related AE: Encephalopathy, G4 [1]: 0 n (%)
- Treatment-related AE: Erythema, G1 [1]: 2 (11) n (%)
- Treatment-related AE: Erythema, G2 [1]: 0 n (%)
- Treatment-related AE: Erythema, G3 [1]: 0 n (%)
- Treatment-related AE: Erythema, G4 [1]: 0 n (%)
- Treatment-related AE: Fatigue, G1 [1]: 2 (11) n (%)
- Treatment-related AE: Fatigue, G2 [1]: 0 n (%)
- Treatment-related AE: Fatigue, G3 [1]: 0 n (%)
- Treatment-related AE: Fatigue, G4 [1]: 0 n (%)
- Treatment-related AE: Headache, G1 [1]: 1 (6) n (%)
- Treatment-related AE: Headache, G2 [1]: 0 n (%)
- Treatment-related AE: Headache, G3 [1]: 1 (6) n (%)
- Treatment-related AE: Headache, G4 [1]: 0 n (%)
- Treatment-related AE: Nausea, G1 [1]: 3 (17) n (%)
- Treatment-related AE: Nausea, G2 [1]: 0 n (%)
- Treatment-related AE: Nausea, G3 [1]: 0 n (%)
- Treatment-related AE: Nausea, G4 [1]: 0 n (%)
- Treatment-related AE: Paronychia, G1 [1]: 0 n (%)
- Treatment-related AE: Paronychia, G2 [1]: 0 n (%)
- Treatment-related AE: Paronychia, G3 [1]: 0 n (%)
- Treatment-related AE: Paronychia, G4 [1]: 0 n (%)
- Treatment-related AE: Rash, G1 [1]: 3 (17) n (%)
- Treatment-related AE: Rash, G2 [1]: 0 n (%)
- Treatment-related AE: Rash, G3 [1]: 0 n (%)
- Treatment-related AE: Rash, G4 [1]: 0 n (%)
- Treatment-related AE: Transaminases increased, G1 [1]: 0 n (%)
- Treatment-related AE: Transaminases increased, G2 [1]: 0 n (%)
- Treatment-related AE: Transaminases increased, G3 [1]: 0 n (%)
- Treatment-related AE: Transaminases increased, G4 [1]: 0 n (%)
- Treatment-related AE: Vomiting, G1 [1]: 1 (6) n (%)
- Treatment-related AE: Vomiting, G2 [1]: 2 (11) n (%)
- Treatment-related AE: Vomiting, G3 [1]: 0 n (%)
- Treatment-related AE: Vomiting, G4 [1]: 0 n (%)
- Treatment-related AE: Weight increased, G1 [1]: 0 n (%)
- Treatment-related AE: Weight increased, G2 [1]: 0 n (%)
- Treatment-related AE: Weight increased, G3 [1]: 1 (6) n (%)
- Treatment-related AE: Weight increased, G4 [1]: 0 n (%)
- Any treatment-related AE, G1 (Dose expansion (n = 12)): 3 (25) n (%)
- Any treatment-related AE, G2 (Dose expansion (n = 12)): 3 (25) n (%)
- Any treatment-related AE, G3 (Dose expansion (n = 12)): 3 (25) n (%)
- Any treatment-related AE, G4 (Dose expansion (n = 12)): 2 (17) n (%)
- Treatment-related AE: ALT increased, G1 (Dose expansion (n = 12)): 1 (8) n (%)
- Treatment-related AE: ALT increased, G2 (Dose expansion (n = 12)): 0 n (%)
- Treatment-related AE: ALT increased, G3 (Dose expansion (n = 12)): 0 n (%)
- Treatment-related AE: ALT increased, G4 (Dose expansion (n = 12)): 0 n (%)
- Treatment-related AE: AST increased, G1 (Dose expansion (n = 12)): 1 (8) n (%)
- Treatment-related AE: AST increased, G2 (Dose expansion (n = 12)): 0 n (%)
- Treatment-related AE: AST increased, G3 (Dose expansion (n = 12)): 1 (8) n (%)
- Treatment-related AE: AST increased, G4 (Dose expansion (n = 12)): 0 n (%)
- Treatment-related AE: Abdominal pain, G1 (Dose expansion (n = 12)): 3 (25) n (%)
- Treatment-related AE: Abdominal pain, G2 (Dose expansion (n = 12)): 0 n (%)
- Treatment-related AE: Abdominal pain, G3 (Dose expansion (n = 12)): 0 n (%)
- Treatment-related AE: Abdominal pain, G4 (Dose expansion (n = 12)): 0 n (%)
- Treatment-related AE: Anemia, G1 (Dose expansion (n = 12)): 1 (8) n (%)
- Treatment-related AE: Anemia, G2 (Dose expansion (n = 12)): 0 n (%)
- Treatment-related AE: Anemia, G3 (Dose expansion (n = 12)): 1 (8) n (%)
- Treatment-related AE: Anemia, G4 (Dose expansion (n = 12)): 0 n (%)
- Treatment-related AE: Asthenia, G1 (Dose expansion (n = 12)): 0 n (%)
- Treatment-related AE: Asthenia, G2 (Dose expansion (n = 12)): 0 n (%)
- Treatment-related AE: Asthenia, G3 (Dose expansion (n = 12)): 1 (8) n (%)
- Treatment-related AE: Asthenia, G4 (Dose expansion (n = 12)): 0 n (%)
- Treatment-related AE: Blood CPK increased, G1 (Dose expansion (n = 12)): 0 n (%)
- Treatment-related AE: Blood CPK increased, G2 (Dose expansion (n = 12)): 0 n (%)
- Treatment-related AE: Blood CPK increased, G3 (Dose expansion (n = 12)): 1 (8) n (%)
- Treatment-related AE: Blood CPK increased, G4 (Dose expansion (n = 12)): 1 (8) n (%)
- Treatment-related AE: Chorioretinopathy, G1 (Dose expansion (n = 12)): 0 n (%)
- Treatment-related AE: Chorioretinopathy, G2 (Dose expansion (n = 12)): 0 n (%)
- Treatment-related AE: Chorioretinopathy, G3 (Dose expansion (n = 12)): 0 n (%)
- Treatment-related AE: Chorioretinopathy, G4 (Dose expansion (n = 12)): 0 n (%)
- Treatment-related AE: Constipation, G1 (Dose expansion (n = 12)): 0 n (%)
- Treatment-related AE: Constipation, G2 (Dose expansion (n = 12)): 0 n (%)
- Treatment-related AE: Constipation, G3 (Dose expansion (n = 12)): 0 n (%)
- Treatment-related AE: Constipation, G4 (Dose expansion (n = 12)): 0 n (%)
- Treatment-related AE: Decreased appetite, G1 (Dose expansion (n = 12)): 1 (8) n (%)
- Treatment-related AE: Decreased appetite, G2 (Dose expansion (n = 12)): 0 n (%)
- Treatment-related AE: Decreased appetite, G3 (Dose expansion (n = 12)): 0 n (%)
- Treatment-related AE: Decreased appetite, G4 (Dose expansion (n = 12)): 0 n (%)
- Treatment-related AE: Dermatitis acneiform, G1 (Dose expansion (n = 12)): 1 (8) n (%)
- Treatment-related AE: Dermatitis acneiform, G2 (Dose expansion (n = 12)): 0 n (%)
- Treatment-related AE: Dermatitis acneiform, G3 (Dose expansion (n = 12)): 0 n (%)
- Treatment-related AE: Dermatitis acneiform, G4 (Dose expansion (n = 12)): 0 n (%)
- Treatment-related AE: Diarrhea, G1 (Dose expansion (n = 12)): 4 (33) n (%)
- Treatment-related AE: Diarrhea, G2 (Dose expansion (n = 12)): 0 n (%)
- Treatment-related AE: Diarrhea, G3 (Dose expansion (n = 12)): 0 n (%)
- Treatment-related AE: Diarrhea, G4 (Dose expansion (n = 12)): 0 n (%)
- Treatment-related AE: Dry skin, G1 (Dose expansion (n = 12)): 1 (8) n (%)
- Treatment-related AE: Dry skin, G2 (Dose expansion (n = 12)): 0 n (%)
- Treatment-related AE: Dry skin, G3 (Dose expansion (n = 12)): 0 n (%)
- Treatment-related AE: Dry skin, G4 (Dose expansion (n = 12)): 0 n (%)
- Treatment-related AE: Encephalopathy, G1 (Dose expansion (n = 12)): 0 n (%)
- Treatment-related AE: Encephalopathy, G2 (Dose expansion (n = 12)): 0 n (%)
- Treatment-related AE: Encephalopathy, G3 (Dose expansion (n = 12)): 0 n (%)
- Treatment-related AE: Encephalopathy, G4 (Dose expansion (n = 12)): 1 (8) n (%)
- Treatment-related AE: Erythema, G1 (Dose expansion (n = 12)): 0 n (%)
- Treatment-related AE: Erythema, G2 (Dose expansion (n = 12)): 0 n (%)
- Treatment-related AE: Erythema, G3 (Dose expansion (n = 12)): 0 n (%)
- Treatment-related AE: Erythema, G4 (Dose expansion (n = 12)): 0 n (%)
- Treatment-related AE: Fatigue, G1 (Dose expansion (n = 12)): 2 (17) n (%)
- Treatment-related AE: Fatigue, G2 (Dose expansion (n = 12)): 0 n (%)
- Treatment-related AE: Fatigue, G3 (Dose expansion (n = 12)): 0 n (%)
- Treatment-related AE: Fatigue, G4 (Dose expansion (n = 12)): 0 n (%)
- Treatment-related AE: Headache, G1 (Dose expansion (n = 12)): 1 (8) n (%)
- Treatment-related AE: Headache, G2 (Dose expansion (n = 12)): 0 n (%)
- Treatment-related AE: Headache, G3 (Dose expansion (n = 12)): 0 n (%)
- Treatment-related AE: Headache, G4 (Dose expansion (n = 12)): 0 n (%)
- Treatment-related AE: Nausea, G1 (Dose expansion (n = 12)): 1 (8) n (%)
- Treatment-related AE: Nausea, G2 (Dose expansion (n = 12)): 0 n (%)
- Treatment-related AE: Nausea, G3 (Dose expansion (n = 12)): 0 n (%)
- Treatment-related AE: Nausea, G4 (Dose expansion (n = 12)): 0 n (%)
- Treatment-related AE: Paronychia, G1 (Dose expansion (n = 12)): 0 n (%)
- Treatment-related AE: Paronychia, G2 (Dose expansion (n = 12)): 0 n (%)
- Treatment-related AE: Paronychia, G3 (Dose expansion (n = 12)): 0 n (%)
- Treatment-related AE: Paronychia, G4 (Dose expansion (n = 12)): 0 n (%)
- Treatment-related AE: Rash, G1 (Dose expansion (n = 12)): 0 n (%)
- Treatment-related AE: Rash, G2 (Dose expansion (n = 12)): 1 (8) n (%)
- Treatment-related AE: Rash, G3 (Dose expansion (n = 12)): 0 n (%)
- Treatment-related AE: Rash, G4 (Dose expansion (n = 12)): 0 n (%)
- Treatment-related AE: Transaminases increased, G1 (Dose expansion (n = 12)): 0 n (%)
- Treatment-related AE: Transaminases increased, G2 (Dose expansion (n = 12)): 0 n (%)
- Treatment-related AE: Transaminases increased, G3 (Dose expansion (n = 12)): 0 n (%)
- Treatment-related AE: Transaminases increased, G4 (Dose expansion (n = 12)): 0 n (%)
- Treatment-related AE: Vomiting, G1 (Dose expansion (n = 12)): 4 (33) n (%)
- Treatment-related AE: Vomiting, G2 (Dose expansion (n = 12)): 0 n (%)
- Treatment-related AE: Vomiting, G3 (Dose expansion (n = 12)): 0 n (%)
- Treatment-related AE: Vomiting, G4 (Dose expansion (n = 12)): 0 n (%)
- Treatment-related AE: Weight increased, G1 (Dose expansion (n = 12)): 0 n (%)
- Treatment-related AE: Weight increased, G2 (Dose expansion (n = 12)): 0 n (%)
- Treatment-related AE: Weight increased, G3 (Dose expansion (n = 12)): 1 (8) n (%)
- Treatment-related AE: Weight increased, G4 (Dose expansion (n = 12)): 0 n (%)
- AESI aspartate aminotransferase increased (dose escalation suspension): 12%
- AESI epistaxis (dose escalation suspension): 12%
- AESI aspartate aminotransferase increased (dose escalation tablet): 6%
- AESI epistaxis (dose escalation tablet): 17%
- Deaths on study (eleven deaths, all due to PD): 20%
- AESI aspartate aminotransferase increased (expansion): 17%
- AESI creatine phosphokinase increased (expansion): 17%
- Adverse events of special interest (AESI) (expansion): 50%
- TRAEs leading to cobimetinib withdrawal (expansion): 8%
- TRAEs leading to cobimetinib withdrawal (overall, six patients): 11%
- Patients with DLTs (six patients, dose escalation, cycle 1): 11%
- Adverse events of special interest (AESI) (suspension dose escalation): 50%
- TRAEs leading to cobimetinib withdrawal (suspension dose escalation): 15%
- TRAEs leading to cobimetinib withdrawal (events) (suspension dose escalation, 1.0 mg/kg): grade 2 epitheliopathy/keratitis
- TRAEs leading to cobimetinib withdrawal (events) (suspension dose escalation, 1.33 mg/kg): grade 4 chorioretinopathy; also recorded: grade 2 ECG QT prolonged; also recorded: grade 1 serous retinal detachment
- Pediatric recommended Phase II dose (RP2D), suspension (suspension, Days 1–21 of 28-day cycle): 1.0 mg/kg
- TRAEs leading to cobimetinib withdrawal (tablet dose escalation): 6%
- TRAEs leading to cobimetinib withdrawal (events) (tablet dose escalation, 1.0 mg/kg): grade 2 retinal detachment
- Pediatric recommended Phase II dose (RP2D), tablet (tablet, Days 1–21 of 28-day cycle): 0.8 mg/kg
